Source: PubChem BioAssay AID1496 (Sanford-Burnham Center for Chemical Genomics, 2009)
The campaign covered roughly 220,000 compounds. About 990 (0.45%) were called active. This is one part of a sample in which actives are shown more often than they occur. Values without a mark were called inactive.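 The calls were made as follows: active = inhibition over about 50% at 20 µM in the single-dose screen (limit read from the data); inactive = the rest.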

target: Runt-related transcription factor 1 (Homo sapiens) + Core-binding factor subunit beta (Homo sapiens) (UniProt Q01196+Q13951); test: inhibitors of RUNX1 Runt–CBFb binding, primary screen, biochemical, FRET, Cerulean-Runt, Venus-CBFb, uHTS (AID 1496); conditions: Cerulean-Runt/Venus-CBFb FRET ratio 530/480, 1 h; at 20 µM; hits give high values;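 also: 0% = DMSO wells and 100% = excess unlabeled CBFb competitor control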
Sequence (Q01196 whole entry, looked up, the tested form may be a part): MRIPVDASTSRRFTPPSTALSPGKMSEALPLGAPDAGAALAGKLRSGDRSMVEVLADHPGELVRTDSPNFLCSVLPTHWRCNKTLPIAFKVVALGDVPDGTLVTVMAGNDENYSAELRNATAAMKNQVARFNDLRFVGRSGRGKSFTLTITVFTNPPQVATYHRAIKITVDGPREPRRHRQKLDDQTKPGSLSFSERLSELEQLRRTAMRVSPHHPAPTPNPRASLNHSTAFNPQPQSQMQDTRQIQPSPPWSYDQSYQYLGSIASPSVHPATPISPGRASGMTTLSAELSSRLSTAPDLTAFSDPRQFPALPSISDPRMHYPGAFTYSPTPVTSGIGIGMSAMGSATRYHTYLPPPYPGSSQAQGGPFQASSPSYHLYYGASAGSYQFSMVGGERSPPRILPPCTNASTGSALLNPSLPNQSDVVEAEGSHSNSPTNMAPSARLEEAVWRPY
Sequence (Q13951 whole entry, looked up, the tested form may be a part): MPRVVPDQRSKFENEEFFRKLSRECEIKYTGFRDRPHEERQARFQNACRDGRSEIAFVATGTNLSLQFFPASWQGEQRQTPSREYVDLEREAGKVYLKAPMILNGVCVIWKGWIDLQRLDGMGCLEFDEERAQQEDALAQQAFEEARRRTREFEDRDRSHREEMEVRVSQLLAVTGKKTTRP
Summary of the method: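 Assay system: Cerulean-Runt domain / Medium: Tris 50 mM pH 7.5, KCl, K2SO4, 0.01% BSA / Timing: protein complex preformed 1 h, compound exposure 1 h, room temperature, dark / Measured by: FRET, excitation 422 nm, emission at 530 and 480 nm / Evaluation: loss of energy transfer signal / Control set: 5 µM unlabeled CBFb as full-inhibition high control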

Row | SMILES | inhibition
1 | COC(=O)c1cc(NC(=O)c2cc(C(C)(C)C)nn2Cc2cccc(C)c2)ccc1N1CCOCC1 | -4%
2 | Cc1cccc(-n2c(N)c(C(=O)N3CCN(C)CC3)sc2=S)c1 | 55.8% (active)
3 | COc1ccc(S(=O)(=O)Nc2ccc3oc(C)c(C(C)=O)c3c2)cc1 | 0.3%
4 | O=C(CSc1ccc(-c2ccco2)nn1)NCc1ccc2c(c1)OCO2 | 16.4%
5 | S=C(NNC(=S)NC1CC2CCC1C2)NC1CC2C=CC1C2 (configuration not stated) | 11.8%
6 | CC(=O)NNC(=O)c1csc(Cc2c(Cl)sc3ccc(Cl)cc23)n1 | 1.6%
7 | O=C(NNc1cc(Cl)cc(Cl)c1)c1c(F)cccc1Cl | 0.6%
8 | O=C1c2ccccc2C(Nc2ccc3c(c2)OCCO3)N1Cc1ccco1 (configuration not stated) | 70% (active)
9 | COc1ccc(N2CCN(C(=O)CSc3nc4cc(OC)c(OC)cc4cc3C#N)CC2)cc1 | 12.5%
10 | Cc1ccc(-c2cn3cc([N+](=O)[O-])ccc3n2)cc1 | 67.1% (active)
11 | CCCC(=O)Nc1nnc(-c2ccccc2)o1 | 0.1%
12 | COc1ccc(-c2csc3ncnc(Oc4ccc5c(C)cc(=O)oc5c4)c23)cc1 | -0.5%
13 | COc1ccc(/C=C2\N=C3CCCN3C2=O)cc1 | 1.1%
14 | O=C(Nc1ccc(Cl)cc1)Nc1ccc(C(=O)N2CCOCC2)cc1 | -0.4%
15 | O=C(NC(c1ccccc1)c1ccccc1)N1CCN(CCO)CC1 | -1.2%
16 | COc1c(O)ccc2c1CN1CCc3cc4c(cc3C1C2)OCO4 (configuration not stated) | 66.6% (active)
17 | CCOC(=O)c1c(NC(=S)Nc2ccccc2)sc2c1CCN(C)C2 | 66.5% (active)
18 | COc1ccc(CNC(=O)c2cc3c(=O)n4ccccc4nc3n(CC3CCCO3)c2=N)cc1 (configuration not stated) | 85.6% (active)
19 | Cc1onc(-c2c(Cl)cccc2Cl)c1C(=O)NNC(=O)c1c(-c2c(Cl)cccc2Cl)noc1C | 0.7%
20 | Cc1ccc(S(=O)(=O)Nc2ccc3ncccc3c2)cc1 | -1.3%
21 | CCOC(=O)C1CCN(C(=O)Cn2cc(C#N)c3ccccc32)CC1 | 0.6%

Row | SMILES | inhibition
22 | Cc1ccsc1/C=N/NC(=O)Cc1cc(=O)[nH][nH]1 | -1.1%
23 | O=C(O)c1ccccc1OCc1ccccc1Cl | 2.6%
24 | Nc1c(Cl)cc(S(N)(=O)=O)cc1S(N)(=O)=O | 0%
25 | O=C(CN1CCN(S(=O)(=O)/C=C/c2ccccc2)CC1)Nc1ccc(N2CCOCC2)cc1 | 0.6%
26 | Cc1noc(C)c1-c1nc(CSc2ccc(Cl)cc2)no1 | 0.4%
27 | Cc1ccc(-n2c(=O)c(C#N)cc3c(=O)n4ccccc4nc32)cc1C | 19.9%
28 | CCN1/C(=C/C(=S)Nc2ccccc2)Sc2ccccc21 | 59.1% (active)
29 | O=C(NC1CCCCC1)C1c2ccccc2C(=O)N1Cc1ccco1 (configuration not stated) | 1.8%
30 | COc1ccc(C2/C=C\CN(CC(C)C)CC(=O)N2Cc2ccc(F)cc2)cc1 (configuration not stated) | 0%
31 | O=C(NNS(=O)(=O)c1ccccc1)c1cnn(-c2ccc(Cl)cc2)c1C(F)(F)F | 1.6%
32 | CCCNC(=O)c1c(N)n(-c2ccc(S(N)(=O)=O)cc2)c2nc3ccccc3nc12 | 33%
33 | COc1cccc(C(=O)c2cc3ccc(O)cc3oc2=O)c1 | 126% (active)
34 | COc1ccc(Nc2cc(=O)n(-c3ccccc3)c3c2c(=O)n(C)c(=O)n3C)cc1 | -0.7%
35 | CCOC(=O)c1sc(=S)n(-c2cccc(OC)c2)c1N | 34%
36 | O=c1oc2c(CN3CCCCC3)c(O)ccc2c2c1CCCCC2 | 72.8% (active)
37 | COc1cccc2sc(NNC(=O)c3nc4ccccc4s3)nc12 | 32.7%
38 | CCCCCCc1cc2cc(-c3nnc(-c4ccccc4)o3)c(=O)oc2cc1O | 84.6% (active)
39 | CSC1=NC2(C)CCCCC2C12C=CC(=O)C=C2 (configuration not stated) | 2.8%
40 | Cc1ccc(-n2cc3ccc([N+](=O)[O-])cc3n2)cc1 | -12.8%
41 | O=C(NCC1CCCO1)c1cc(-c2ccccc2)nc2ccccc12 (configuration not stated) | 1.5%
42 | COc1ccc(CCNC(=O)Cn2c(=O)n(CC3CCCO3)c(=O)c3ccccc32)cc1OC (configuration not stated) | -0.8%

Row | SMILES | inhibition
43 | COCc1cc(=O)oc2cc(NS(=O)(=O)c3ccc(C)cc3)ccc12 | 58.8% (active)
44 | CCOC(=O)c1cc2c(=O)n3ccccc3nc2n(CC(C)C)c1=NC(=O)c1c(-c2c(F)cccc2Cl)noc1C | 64.1% (active)
45 | CCOC(=O)Cc1csc(NC(=O)COc2ccc3c(C)cc(=O)oc3c2)n1 | 1.8%
46 | CS(=O)(=O)N(CC(O)Cn1c2ccccc2c2ccccc21)c1cccc2ccccc12 (configuration not stated) | -3.3%
47 | COc1ccc(Cl)cc1C(=O)NNC(=O)c1nc2nc(C)cc(C)n2n1 | -0.8%
48 | O=S(=O)(NC(=S)Nc1ccccc1)c1ccc(F)cc1 | 26.8%
49 | Cc1ccnc(N2C(=O)c3ccccc3C2Nc2ccc3c(c2)OCCO3)c1 (configuration not stated) | 1.5%
50 | CN1CCN(Cc2c(O)ccc3c2oc(=O)c2ccccc23)CC1 | -1.7%
51 | Cc1c(CCC(=O)O)c(=O)oc2cc3occ(-c4ccccc4)c3cc12 | -3.4%
52 | COc1ccc(OC(C)C(=O)NCCc2nc3ccccc3[nH]2)cc1 (configuration not stated) | -0.9%
53 | O=[N+]([O-])c1cccc(-c2nnc3c4ccccc4c4ccccc4n23)c1 | 4.4%
54 | C/C(=N/OC(=O)c1c(-c2c(F)cccc2Cl)noc1C)c1cnccn1 | -0.3%
55 | COC(=O)C1=C(C)OC(N)=C(C#N)C1c1cc(OC)ccc1OC (configuration not stated) | -2.5%
56 | O=C(CNCc1cccs1)Nc1cc(S(=O)(=O)N2CCCC2)ccc1Cl | 4.6%
57 | C#CCOCCOCCOCCNc1nc(N2CCN(C(=O)[C@H](CCC(=O)O)n3cc(C(N)CO)nn3)CC2)nc(N2CCN(C(=O)[C@H](CCCCN)n3cc(C(N)[C@H](C)CC)nn3)CC2)n1 (some centres not stated) | 0.2%
58 | COC(=O)c1ccc(C(=O)OC)c(NC(=S)N2CCN(c3ccc(F)cc3)CC2)c1 | 8.1%
59 | CCc1ccnc(NS(=O)(=O)c2ccc3c(c2)OCCO3)c1 | 2.3%
60 | O=C(Nc1nnc(CCN2CCCCC2)s1)c1cccc(Cl)c1 | 2.2%
61 | Cc1cc(C)c2c3c(sc2n1)C(c1ccccc1)C(C#N)=C(N)O3 (configuration not stated) | 66.6% (active)
62 | N/C(=N\OC(=O)Nc1ccccc1)c1ccno1 | 0.1%
